Key:
Format in all cases: cell-based, mouse
HT22 cells [1] = assay: TUNEL assay of glutamate-induced oxytosis; conditions: 2 mM glutamate alone for 18 h, normalized by nuclei count
HT22 cells [2] = assay: Immunofluorescent staining of ssDNA; conditions: 2 mM glutamate alone for 18 h
Method in brief: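 HT22 cells on cover glass (5 × 10⁴ cells/well, 24 h) exposed to 2 mM L-glutamate in fresh medium for 18 h. Fixed in 4% paraformaldehyde (pH 7.4, 4 °C, 30 min), acetone-permeabilised, goat-serum blocked. Rabbit anti-ssDNA (1:200, 4 °C overnight), Alexa 594 secondary with DAPI. Confocal imaging; ssDNA-positive cells counted over total nuclei. At least three repeats, mean ± SD, ANOVA/Tukey-Kramer.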

HT22 cells [3] = assay: Cell morphology by phase contrast microscopy; conditions: 50 μM peptide or 2 mM glutamate (positive control), 24 h
AIF = AIF nuclear translocation by immunocytochemistry; conditions: HT22 cells, 2 mM glutamate alone for up to 18 h

`N[C@@H](CCC(=O)O)C(=O)O` [glutamate, L-glutamate] was tested, and the TUNEL-positive cells (HT22 cells [1]) was “up to 73%”, the ssDNA-positive cells (HT22 cells [2]) was 40% and the cell morphology (HT22 cells [3]) was “induced cell detachment and shrinkage”. The AIF localization (AIF) was “induced diffuse localization of AIF in both cytoplasm and nucleus”.

Reference: paper PMC8374356 (Biochemistry and Biophysics Reports, 2021)
